Experimental findings from ChEMBL document CHEMBL1125497, “Synthesis and anticonvulsant activity of enaminones” (J Med Chem, 1992) are described below.

A short description of series [1]: Antiepileptic activity in male CF1 mice 30 min after administration measured in neurological toxicity (Tox) test at a dose of 100 mg/kg (no. of animals treated /protected); activity value is 0/8. In kind it is functional, Mus musculus.
Series [2] in a line: Time of peak anticonvulsant effect in CF1 MICE after ip administration. In kind it is functional, Mus musculus. In outline: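 Male CF1 mice (ca. 24–34 g), compound in 0.5% methylcellulose suspension given ip or po; time (h) at which MES protection (against tonic hind limb extension) peaked was recorded and used for ED50 determination.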
Series [3] can be described thus: Time of peak neurotoxic effect in CF1 MICE after ip administration. The settings on record: mouse, in vivo. In kind it is ADME, organism-based. Summed up: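 Male CF1 mice (ca. 24–34 g), compound ip in 0.5% methylcellulose suspension; neurological deficit assessed by rotorod test, time (h) of peak neurotoxic effect recorded for TD50 determination.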
A short description of series [4]: Antiepileptic activity in male CF1 mice 4 hr after administration measured in neurological toxicity (Tox) test at a dose of 100 mg/kg; activity value is 0/4. It is filed as functional, Mus musculus.
A short description of series [5]: Antiepileptic activity in male CF1 mice 0.25 hr after oral administration measured in maximum electroshock seizure(MES) test at a dose of 50 mg/kg (no. of animals treated /protected); activity value is 2/4. In kind it is functional, Mus musculus.
Series [6] in a line: Antiepileptic activity in male CF1 mice 0.25 hr after oral administration measured in neurological toxicity (Tox) test at a dose of 50 mg/kg (no. of animals treated /protected); activity value is 0/4. It is filed as functional, Mus musculus.
Series [7] can be described thus: Antiepileptic activity in male CF1 mice 0.5 hr after oral administration measured in neurological toxicity (Tox) test at a dose of 50 mg/kg (no. of animals treated /protected); activity value is 0/4. In kind it is functional, Mus musculus.
The subject of series [8] is Rattus norvegicus. Kind of series: Per oral dose (75 mg/Kg) reducing rat corneal kindling 0.5 hr after administration. In kind it is functional. Summed up: (§1)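 Sprague-Dawley rats (85–95 g initial) were kindled with 4 s, 8 mA corneal stimulations (butacaine anesthesia) to 10 consecutive stage 5 seizures. After a vehicle shock and a 2-day shock-free period, test drug was given ip or po and a single shock applied at time of peak effect. Seizures were scored on a modified Racine 0–5 scale. ED50 is the dose reducing severity by 50% (Litchfield–Wilcoxon).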

Series [9] in a line: Protective index was measured as TD50/ED50 in rat on oral administration. The settings on record: in vivo, read-out: PI. It is filed as ADME, organism-based.
Series [10] in a line: Antiepileptic activity in male CF1 mice 30 min after administration measured in neurological toxicity (Tox) test at a dose of 300 mg/kg (no. of animals treated /protected); activity value is 4/4. In kind it is functional, Mus musculus.
Series [11] can be described thus: Antiepileptic activity in male CF1 mice 30 min after administration measured in neurological toxicity (Tox) test at a dose of 100 mg/kg (no. of animals treated /protected); activity value is 1/8. It is filed as functional, Mus musculus.
Series [12] is described as follows: Antiepileptic activity in male CF1 mice 0.25 hr after oral administration measured in maximum electroshock seizure(MES) test at a dose of 10 mg/kg (no. of animals treated /protected); activity value is 3/4. In kind it is functional, Mus musculus.
Series [13] can be described thus: Antiepileptic activity in male CF1 mice 1 hr after oral administration measured in maximum electroshock seizure(MES) test at a dose of 6 mg/kg (no. of animals treated /protected); activity value is 2/4. It is filed as functional, Mus musculus.
Series [14] is described as follows: Antiepileptic activity in male CF1 mice 4 hr after oral administration measured in maximum electroshock seizure(MES) test at a dose of 10 mg/kg (no. of animals treated /protected); activity value is 3/4. In kind it is functional, Mus musculus.
Series [15] concerns Rattus norvegicus. Put plainly: Average seizure score for the rat cornea 0.5 hr after peroral administration of 40 mg/kg of compound. In kind it is functional. The settings on record: route oral. In outline: as §1

In the case of `COC(=O)C1C(=O)C=C(NCc2ccccc2)CC1C` (stereo not given), the Activity worked out at 0 in series [1]; 0 in [4]; 2 in series [5]; 0 in [6]; 0 in [7]. For the same molecule, the TPE in series [2] is 0.5 h; in [3], 0.25 h. Further, the Reduction in the series on Rattus norvegicus [8] is 47%. In addition, in [9], the selectivity ratio came out at 18.7.
Consider `COC(=O)C1C(=O)C=C(Nc2ccc(Cl)cc2)CC1C` (stereo not given), for which the Activity in [10] came out at 4; in [11] it was 1; in series [12] it was 3; in series [13], 2; in series [14] it was 3. The molecule further had an Average seizure score in the series on Rattus norvegicus [15] of 2.6.
